Assay results: ChEMBL document CHEMBL4052595, “Application of Residual Dipolar Couplings and Selective Quantitative NOE to Establish the Structures of Tetranortriterpenoids from Xylocarpus rumphii” (J Nat Prod, 2017)
Active and inactive are the calls of the source.

Experiments:
Type in all cases: functional, cell-based
[1] = test system: BT-549; assay: Growth inhibition of human BT549 cells at 10^-5 M incubated for 48 hrs by sulforhodamine B assay
Summary of the method: (§1)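 Run in the NCI59 one-dose cell-line screen, with each compound tested at a single concentration of 1 × 10−5 M.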

[2] = test system: T47D; assay: Growth inhibition of human T47D cells at 10^-5 M incubated for 48 hrs by sulforhodamine B assay
Summary of the method: (§2)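 Tested at a single concentration of 1 × 10−5 M as part of the NCI59 cell-line one-dose screen.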

[3] = test system: Hs-578T; assay: Growth inhibition of human Hs 578T cells at 10^-5 M incubated for 48 hrs by sulforhodamine B assay; summary of the method: as §1
[4] = test system: MCF7; assay: Growth inhibition of human MCF7 cells at 10^-5 M incubated for 48 hrs by sulforhodamine B assay; summary of the method: as §1
[5] = test system: MDA-MB-231; assay: Growth inhibition of human MDA-MB-231 cells at 10^-5 M incubated for 48 hrs by sulforhodamine B assay; summary of the method: as §1
[6] = test system: DU-145; assay: Growth inhibition of human DU145 cells at 10^-5 M incubated for 48 hrs by sulforhodamine B assay; summary of the method: as §1
[7] = test system: UO-31; assay: Growth inhibition of human UO31 cells at 10^-5 M incubated for 48 hrs by sulforhodamine B assay; summary of the method: as §2
[8] = test system: PC-3; assay: Growth inhibition of human PC3 cells at 10^-5 M incubated for 48 hrs by sulforhodamine B assay; summary of the method: as §1
[9] = test system: SN12C; assay: Growth inhibition of human SN12C cells at 10^-5 M incubated for 48 hrs by sulforhodamine B assay; summary of the method: as §1
[10] = test system: TK-10; assay: Growth inhibition of human TK10 cells at 10^-5 M incubated for 48 hrs by sulforhodamine B assay; summary of the method: as §2
[11] = test system: RXF 393; assay: Growth inhibition of human RXF393 cells at 10^-5 M incubated for 48 hrs by sulforhodamine B assay; summary of the method: as §1
[12] = test system: ACHN; assay: Growth inhibition of human ACHN cells at 10^-5 M incubated for 48 hrs by sulforhodamine B assay; summary of the method: as §1
[13] = test system: CAKI-1; assay: Growth inhibition of human Caki1 cells at 10^-5 M incubated for 48 hrs by sulforhodamine B assay; summary of the method: as §1
[14] = test system: A498; assay: Growth inhibition of human A498 cells at 10^-5 M incubated for 48 hrs by sulforhodamine B assay; summary of the method: as §1
[15] = test system: 786-0; assay: Growth inhibition of human 786-0 cells at 10^-5 M incubated for 48 hrs by sulforhodamine B assay; summary of the method: as §1
[16] = test system: NCI/ADR-RES; assay: Growth inhibition of human NCI/ADR-RES cells at 10^-5 M incubated for 48 hrs by sulforhodamine B assay; summary of the method: as §1
[17] = test system: SK-OV-3; assay: Growth inhibition of human SKOV3 cells at 10^-5 M incubated for 48 hrs by sulforhodamine B assay; summary of the method: as §1
[18] = test system: OVCAR-8; assay: Growth inhibition of human OVCAR8 cells at 10^-5 M incubated for 48 hrs by sulforhodamine B assay; summary of the method: as §1
[19] = test system: OVCAR-4; assay: Growth inhibition of human OVCAR4 cells at 10^-5 M incubated for 48 hrs by sulforhodamine B assay; summary of the method: as §1
[20] = test system: OVCAR-5; assay: Growth inhibition of human OVCAR5 cells at 10^-5 M incubated for 48 hrs by sulforhodamine B assay; summary of the method: as §1
[21] = test system: IGROV-1; assay: Growth inhibition of human IGROV1 cells at 10^-5 M incubated for 48 hrs by sulforhodamine B assay; summary of the method: as §1
[22] = test system: OVCAR-3; assay: Growth inhibition of human OVCAR3 cells at 10^-5 M incubated for 48 hrs by sulforhodamine B assay; summary of the method: as §1
[23] = test system: UACC-62; assay: Growth inhibition of human UACC62 cells at 10^-5 M incubated for 48 hrs by sulforhodamine B assay; summary of the method: as §2
[24] = test system: SK-MEL-5; assay: Growth inhibition of human SK-MEL-5 cells at 10^-5 M incubated for 48 hrs by sulforhodamine B assay; summary of the method: as §1
[25] = test system: UACC-257; assay: Growth inhibition of human UACC257 cells at 10^-5 M incubated for 48 hrs by sulforhodamine B assay; summary of the method: as §2
[26] = test system: SK-MEL-28; assay: Growth inhibition of human SK-MEL-28 cells at 10^-5 M incubated for 48 hrs by sulforhodamine B assay; summary of the method: as §1
[27] = test system: MDA-MB-435; assay: Growth inhibition of human MDA-MB-435 cells at 10^-5 M incubated for 48 hrs by sulforhodamine B assay; summary of the method: as §1
[28] = test system: SK-MEL-2; assay: Growth inhibition of human SK-MEL-2 cells at 10^-5 M incubated for 48 hrs by sulforhodamine B assay; summary of the method: as §1
[29] = test system: M14; assay: Growth inhibition of human M14 cells at 10^-5 M incubated for 48 hrs by sulforhodamine B assay; summary of the method: as §1
[30] = test system: U-251; assay: Growth inhibition of human U251 cells at 10^-5 M incubated for 48 hrs by sulforhodamine B assay; summary of the method: as §2
[31] = test system: LOX IMVI; assay: Growth inhibition of human LOXIMVI cells at 10^-5 M incubated for 48 hrs by sulforhodamine B assay; summary of the method: as §1
[32] = test system: SNB-19; assay: Growth inhibition of human SNB19 cells at 10^-5 M incubated for 48 hrs by sulforhodamine B assay; summary of the method: as §1
[33] = test system: SNB-75; assay: Growth inhibition of human SNB75 cells at 10^-5 M incubated for 48 hrs by sulforhodamine B assay; summary of the method: as §1
[34] = test system: SF-539; assay: Growth inhibition of human SF539 cells at 10^-5 M incubated for 48 hrs by sulforhodamine B assay; summary of the method: as §1
[35] = test system: SF-268; assay: Growth inhibition of human SF268 cells at 10^-5 M incubated for 48 hrs by sulforhodamine B assay; summary of the method: as §1
[36] = test system: SF-295; assay: Growth inhibition of human SF295 cells at 10^-5 M incubated for 48 hrs by sulforhodamine B assay; summary of the method: as §1
[37] = test system: SW-620; assay: Growth inhibition of human SW620 cells at 10^-5 M incubated for 48 hrs by sulforhodamine B assay; summary of the method: as §2
[38] = test system: HT-29; assay: Growth inhibition of human HT-29 cells at 10^-5 M incubated for 48 hrs by sulforhodamine B assay; summary of the method: as §1
[39] = test system: KM12; assay: Growth inhibition of human KM12 cells at 10^-5 M incubated for 48 hrs by sulforhodamine B assay; summary of the method: as §1
[40] = test system: HCT-116; assay: Growth inhibition of human HCT116 cells at 10^-5 M incubated for 48 hrs by sulforhodamine B assay; summary of the method: as §1
[41] = test system: HCT-15; assay: Growth inhibition of human HCT15 cells at 10^-5 M incubated for 48 hrs by sulforhodamine B assay; summary of the method: as §1
[42] = test system: HCC 2998; assay: Growth inhibition of human HCC2998 cells at 10^-5 M incubated for 48 hrs by sulforhodamine B assay; summary of the method: as §1
[43] = test system: NCI-H522; assay: Growth inhibition of human NCI-H522 cells at 10^-5 M incubated for 48 hrs by sulforhodamine B assay; summary of the method: as §1
[44] = test system: COLO 205; assay: Growth inhibition of human COLO205 cells at 10^-5 M incubated for 48 hrs by sulforhodamine B assay; summary of the method: as §1
[45] = test system: NCI-H460; assay: Growth inhibition of human NCI-H460 cells at 10^-5 M incubated for 48 hrs by sulforhodamine B assay; summary of the method: as §1
[46] = test system: NCI-H23; assay: Growth inhibition of human NCI-H23 cells at 10^-5 M incubated for 48 hrs by sulforhodamine B assay; summary of the method: as §1
[47] = test system: NCI-H322M; assay: Growth inhibition of human NCI-H322M cells at 10^-5 M incubated for 48 hrs by sulforhodamine B assay; summary of the method: as §1
[48] = test system: NCI-H226; assay: Growth inhibition of human NCI-H226 cells at 10^-5 M incubated for 48 hrs by sulforhodamine B assay; summary of the method: as §1
[49] = test system: HOP-62; assay: Growth inhibition of human HOP62 cells at 10^-5 M incubated for 48 hrs by sulforhodamine B assay; summary of the method: as §1
[50] = test system: HOP-92; assay: Growth inhibition of human HOP92 cells at 10^-5 M incubated for 48 hrs by sulforhodamine B assay; summary of the method: as §1
[51] = test system: A549; assay: Growth inhibition of human A549/ATCC cells at 10^-5 M incubated for 48 hrs by sulforhodamine B assay; summary of the method: as §1
[52] = test system: EKVX; assay: Growth inhibition of human EKVX cells at 10^-5 M incubated for 48 hrs by sulforhodamine B assay; summary of the method: as §1
[53] = test system: SR; assay: Growth inhibition of human SR cells at 10^-5 M incubated for 48 hrs by sulforhodamine B assay; summary of the method: as §1
[54] = test system: MOLT-4; assay: Growth inhibition of human MOLT4 cells at 10^-5 M incubated for 48 hrs by sulforhodamine B assay; summary of the method: as §1
[55] = test system: RPMI-8226; assay: Growth inhibition of human RPMI8226 cells at 10^-5 M incubated for 48 hrs by sulforhodamine B assay; summary of the method: as §1
[56] = test system: K562; assay: Growth inhibition of human K562 cells at 10^-5 M incubated for 48 hrs by sulforhodamine B assay; summary of the method: as §1
[57] = test system: CCRF-CEM; assay: Growth inhibition of human CCRF-CEM cells at 10^-5 M incubated for 48 hrs by sulforhodamine B assay; summary of the method: as §1
[58] = test system: HL-60(TB); assay: Growth inhibition of human HL-60(TB) cells at 10^-5 M incubated for 48 hrs by sulforhodamine B assay
Summary of the method: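 Run in the NCI59 cell-line one-dose screen, with each compound tested at a single concentration of 1 × 10−5 M.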

Measured: growth inhibition (GI)

CC[C@H](C)C(=O)O[C@@H]1[C@@H]2[C@@H](OC(=O)[C@@H](C)CC)[C@@]34O[C@]2(O)[C@@](C)([C@@H](CC(=O)OC)C1(C)C)[C@H]3CC[C@]1(C)C4=CC(=O)O[C@H]1C1=CC(O)OC1=O (stereo partly specified)
inactive: all assays above

CC[C@H](C)C(=O)O[C@@H]1[C@H]2[C@@H](OC(=O)C(C)C)C(C)(C)[C@H](CC(=O)OC)[C@@]3(C)[C@H]4CC[C@]5(C)C(=CC(=O)O[C@H]5C5=CC(O)OC5=O)[C@@]14O[C@@]23O (stereo partly specified)
inactive: all assays above
